In paper PMC6436633 (ChemMedChem, 2018):
Like-named read-outs stand apart in the source and are kept apart here.

Key:
PfPK5 [1] = target: T1, PfPK5 (Plasmodium falciparum, UniProt P61075); assay: KINOMEscan active-site-directed competition binding assay, PfPK5; settings: read-out: PfPK5 Kd(app), determined in duplicate, 0–30 μM
PfPK5 [2] = target: T1, PfPK5; settings: read-out: PfPK5 Kd; cited from earlier work
[3] = test system: P. falciparum Dd2 asexual blood stage parasites; assay: P. falciparum Dd2 asexual blood stage inhibition; type: cell-based, Plasmodium falciparum; settings: read-out: blood stage parasite EC50, dose-response
Method in brief: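 Asexual blood-stage P. falciparum Dd2 cultured with test compound in O-positive human blood for 72 h at 37 °C under 93% N2, 4% CO2, 3% O2, with 0.2% DMSO final. Nuclei then stained with SYBR Green I and fluorescence read. Data normalised to DMSO, with artesunate as positive control.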

HuH7 cells = type: cell-based, human
PfPK5 [4] = target: T1, PfPK5; settings: read-out: PfPK5 IC50; cited from earlier work

T1 sequence (P61075 whole entry): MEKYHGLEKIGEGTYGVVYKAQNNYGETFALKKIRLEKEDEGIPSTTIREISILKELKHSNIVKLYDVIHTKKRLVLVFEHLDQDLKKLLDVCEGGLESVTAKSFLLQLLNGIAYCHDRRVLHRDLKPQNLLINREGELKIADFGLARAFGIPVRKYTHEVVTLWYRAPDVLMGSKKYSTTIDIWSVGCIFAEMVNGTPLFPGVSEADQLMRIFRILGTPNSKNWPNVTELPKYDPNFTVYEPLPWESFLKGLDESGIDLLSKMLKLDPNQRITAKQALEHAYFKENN

Kd (PfPK5 [1])	EC50 [3]	EC50 (HuH7 cells)	Compound	Kd (PfPK5 [2])	IC50 (PfPK5 [4])
0.37 µM	0.14 µM	67 µM	Nc1nc(Nc2ccc(S(N)(=O)=O)cc2)nn1C(=S)Nc1c(F)cccc1F [Compound 1a]	0.32 µM	
			CC(C)[C@H](CO)Nc1nc(Nc2cccc(Cl)c2)c2ncn(C(C)C)c2n1 [Purvalanol A, purvalanol A]		8 µM
			O=C1Nc2ccccc2/C1=C1/Nc2ccccc2/C1=N\O [indirubin-3´-monoxime]		6 µM
